{
  "source": "ChEMBL document CHEMBL4265907",
  "about": "“Design, synthesis and pharmacological evaluation of N4,N6-disubstituted pyrimidine-4,6-diamine derivatives as potent EGFR inhibitors in non-small cell lung cancer” (Eur J Med Chem, 2018)",
  "key": {"[1]": {"system": "A-431", "assay": "Induction of apoptosis in human A431 cells assessed as necrotic cells at 1000 nM after 48 hrs by Annexin V-FITC/PI staining based flow cytometry (reference value: 4.16%)", "format": "functional"}, "[2]": {"assay": "MRT (0 to t) in Sprague-Dawley rat at 30 mg/kg, po by UPLC-MS/MS analysis", "format": "ADME, organism-based", "settings": "in vivo", "in_short": "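Male and female Sprague-Dawley rats (200–220 g) were fasted 12 h and given a single oral dose of 30 mg/kg as a 0.5% CMC-Na suspension. Blood was sampled at 0.083, 0.25, 0.5, 1, 2, 4, 8 and 24 h and centrifuged at 4000 r/min for 10 min. Plasma was quantified by UPLC–MS/MS.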"}, "[3]": {"system": "A-431", "assay": "Induction of apoptosis in human A431 cells assessed as late apoptotic cells at 1000 nM after 48 hrs by Annexin V-FITC/PI staining based flow cytometry (reference value: 2.11%)", "format": "functional"}, "[4]": {"system": "NCI-H3255", "assay": "Induction of apoptosis in human H3255 cells assessed as early apoptotic cells at 500 nM after 48 hrs by Annexin V-FITC/PI staining based flow cytometry (reference value: 3.22%)", "format": "functional"}, "[5]": {"system": "PC-9", "assay": "Antitumor activity against human PC9 cells xenografted in BALB/C nude mouse assessed as decrease in tumor weight at 15 to 30 mg/kg, ip qd administered for 19 days measured for 23 days", "format": "functional, organism-based", "in_short": "(§1)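 Six-week-old BALB/C-nu mice given 2×10^6 PC-9 cells subcutaneously in the right flank. At tumour size ~0.2-0.4 cm³, randomised, 5 mice/group. Dosed ip daily for 19 days at 15 or 30 mg/kg, vehicle DMSO:Span-80:ddH₂O = 2:1:50; vehicle-treated control group. Tumour volume = (W²×L)/2. Tumours weighed.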"}, "[6]": {"system": "Mus musculus", "assay": "In vivo inhibition of AKT phosphorylation in tumor of BALB/C nude mouse xenografted with human PC9 cells at 15 to 30 mg/kg, ip qd administered for 19 days by immunohistochemical analysis", "format": "functional, organism-based"}, "[7]": {"system": "NCI-H1975", "assay": "Induction of apoptosis in human NCI-H1975 cells assessed as early apoptotic cells at 500 nM after 48 hrs by Annexin V-FITC/PI staining based flow cytometry (reference value: 2.07%)", "format": "functional"}, "[8]": {"system": "HCC827", "assay": "Induction of apoptosis in human HCC827 cells assessed as viable cells at 1000 nM after 48 hrs by Annexin V-FITC/PI staining based flow cytometry (reference value: 94.6%)", "format": "functional", "settings": "HCC827, 48 h, read-out: Activity"}, "[9]": {"system": "NCI-H3255", "assay": "Induction of apoptosis in human H3255 cells assessed as necrotic cells at 250 nM after 48 hrs by Annexin V-FITC/PI staining based flow cytometry (reference value: 7.06%)", "format": "functional"}, "[10]": {"target": "T1, Epidermal growth factor receptor (Homo sapiens, UniProt P00533)", "T1 sequence (P00533 whole entry)": "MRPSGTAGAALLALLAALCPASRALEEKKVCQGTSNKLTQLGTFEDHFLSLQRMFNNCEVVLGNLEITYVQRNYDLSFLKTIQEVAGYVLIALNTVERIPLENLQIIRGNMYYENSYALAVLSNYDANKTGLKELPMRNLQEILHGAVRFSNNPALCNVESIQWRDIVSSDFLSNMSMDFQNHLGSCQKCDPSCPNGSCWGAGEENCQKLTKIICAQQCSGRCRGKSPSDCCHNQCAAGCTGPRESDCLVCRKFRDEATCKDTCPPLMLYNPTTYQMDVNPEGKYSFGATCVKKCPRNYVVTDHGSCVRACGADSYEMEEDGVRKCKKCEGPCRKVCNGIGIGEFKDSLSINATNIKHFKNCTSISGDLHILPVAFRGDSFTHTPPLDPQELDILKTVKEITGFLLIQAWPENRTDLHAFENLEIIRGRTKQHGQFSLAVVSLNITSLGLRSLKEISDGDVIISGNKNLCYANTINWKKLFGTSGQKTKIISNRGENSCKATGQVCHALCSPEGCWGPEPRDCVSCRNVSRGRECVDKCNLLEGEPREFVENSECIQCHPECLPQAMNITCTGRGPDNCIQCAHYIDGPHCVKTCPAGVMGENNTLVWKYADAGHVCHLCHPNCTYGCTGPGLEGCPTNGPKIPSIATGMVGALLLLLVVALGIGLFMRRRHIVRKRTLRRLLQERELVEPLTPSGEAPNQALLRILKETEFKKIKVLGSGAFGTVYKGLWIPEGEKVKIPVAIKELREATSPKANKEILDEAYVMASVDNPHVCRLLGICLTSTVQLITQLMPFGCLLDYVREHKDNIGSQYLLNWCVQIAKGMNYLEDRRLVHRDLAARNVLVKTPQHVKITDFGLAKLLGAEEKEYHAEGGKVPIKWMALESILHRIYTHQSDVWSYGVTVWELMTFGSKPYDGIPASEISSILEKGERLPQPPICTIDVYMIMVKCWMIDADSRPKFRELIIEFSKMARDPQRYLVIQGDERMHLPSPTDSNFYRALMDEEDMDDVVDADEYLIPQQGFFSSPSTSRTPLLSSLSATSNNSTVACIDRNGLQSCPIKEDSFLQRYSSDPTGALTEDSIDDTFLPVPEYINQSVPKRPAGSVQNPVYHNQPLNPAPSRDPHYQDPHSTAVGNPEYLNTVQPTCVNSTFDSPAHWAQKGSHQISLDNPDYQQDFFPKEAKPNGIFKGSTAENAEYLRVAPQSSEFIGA", "assay": "Inhibition of EGF-induced EGFR autophosphorylation at Y1068 residues in human H1975 cells by Western blot method", "format": "cell-based", "in_short": "(§2)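 Cell lysates prepared in protein lysis buffer and cleared at 12,000 g for 10 min at 4 °C. 50 μg protein per lane was run on a gel, transferred to PVDF and immunoblotted, with GAPDH as the loading control.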"}, "[11]": {"target": "T1, Epidermal growth factor receptor", "assay": "Inhibition of EGFR in human H1975 cells assessed as decrease in EGF-induced ERK1/2 phosphorylation by Western blot method", "format": "cell-based", "in_short": "as §2"}, "[12]": {"assay": "Cmax in Sprague-Dawley rat at 30 mg/kg, po by UPLC-MS/MS analysis", "format": "ADME, organism-based", "design": "dose 30 mg/kg, route oral", "settings": "in vivo", "in_short": "(§3)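 Four female and four male Sprague-Dawley rats, 200-220 g, fasted 12 h, then given a single oral dose of 30 mg/kg as a 0.5% CMC-Na suspension. Blood sampled at 0.083, 0.25, 0.5, 1, 2, 4, 8 and 24 h, plasma separated by centrifugation at 4000 r/min for 10 min, and analysed by UPLC–MS/MS. Parameters reported as mean ± SD, n=6.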"}, "[13]": {"system": "A-431", "assay": "Induction of apoptosis in human A431 cells assessed as early apoptotic cells at 250 nM after 48 hrs by Annexin V-FITC/PI staining based flow cytometry (reference value: 3.40%)", "format": "functional"}, "[14]": {"system": "Mus musculus", "assay": "In vivo inhibition of AKT phosphorylation in tumor of BALB/C nude mouse xenografted with human PC9 cells at 15 to 30 mg/kg, ip qd administered for 19 days by immunoblot method", "format": "functional, organism-based"}, "[15]": {"target": "T1, Epidermal growth factor receptor", "assay": "Inhibition of EGF-induced EGFR autophosphorylation at Y1068 residues in human H3255 cells by Western blot method", "format": "cell-based", "in_short": "as §2"}, "[16]": {"system": "A-431", "assay": "Induction of apoptosis in human A431 cells assessed as viable cells at 1000 nM after 48 hrs by Annexin V-FITC/PI staining based flow cytometry (reference value: 90.3%)", "format": "functional", "settings": "A-431, 48 h, read-out: Activity"}, "[17]": {"system": "NCI-H3255", "assay": "Induction of apoptosis in human H3255 cells assessed as viable cells at 500 nM after 48 hrs by Annexin V-FITC/PI staining based flow cytometry (reference value: 87.9%)", "format": "functional", "settings": "NCI-H3255, 48 h, read-out: Activity"}, "[18]": {"system": "HCC827", "assay": "Induction of apoptosis in human HCC827 cells assessed as viable cells at 500 nM after 48 hrs by Annexin V-FITC/PI staining based flow cytometry (reference value: 94.6%)", "format": "functional", "settings": "HCC827, 48 h, read-out: Activity"}, "[19]": {"system": "PC-9", "assay": "Antitumor activity against human PC9 cells xenografted in BALB/C nude mouse assessed as decrease in tumor volume at 15 to 30 mg/kg, ip qd administered for 19 days measured for 23 days", "format": "functional, organism-based", "in_short": "as §1"}, "[20]": {"system": "Rattus norvegicus", "assay": "Volume of distribution in Sprague-Dawley rat at 30 mg/kg, po by UPLC-MS/MS analysis", "format": "ADME, organism-based", "settings": "in vivo", "in_short": "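Sprague-Dawley rats (four female, four male; 200-220 g) were fasted 12 h and given a single oral 30 mg/kg dose as a 0.5% CMC-Na suspension. Blood was drawn at 0.083, 0.25, 0.5, 1, 2, 4, 8 and 24 h and centrifuged at 4000 r/min for 10 min. Samples were quantified by UPLC–MS/MS; parameters are reported for n=6.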"}, "[21]": {"system": "A-431", "assay": "Induction of apoptosis in human A431 cells assessed as late apoptotic cells at 500 nM after 48 hrs by Annexin V-FITC/PI staining based flow cytometry (reference value: 2.11%)", "format": "functional"}, "[22]": {"system": "NCI-H1975", "assay": "Induction of apoptosis in human NCI-H1975 cells assessed as late apoptotic cells at 250 nM after 48 hrs by Annexin V-FITC/PI staining based flow cytometry (reference value: 1.91%)", "format": "functional"}, "[23]": {"target": "T1, Epidermal growth factor receptor", "assay": "Inhibition of EGF-induced EGFR autophosphorylation at Y1068 residues in human A431 cells by Western blot method", "format": "cell-based", "in_short": "as §2"}, "[24]": {"system": "Mus musculus", "assay": "In vivo inhibition of EGFR phosphorylation in tumor of BALB/C nude mouse xenografted with human PC9 cells at 15 to 30 mg/kg, ip qd administered for 19 days by immunohistochemical analysis", "format": "functional, organism-based"}, "[25]": {"assay": "AUC (0 to infinity) in Sprague-Dawley rat at 30 mg/kg, po by UPLC-MS/MS analysis", "format": "ADME, organism-based", "design": "dose 30 mg/kg, route oral, time infinity", "settings": "in vivo", "in_short": "as §3"}, "[26]": {"target": "T1, Epidermal growth factor receptor", "assay": "Inhibition of EGFR in human HCC827 cells assessed as decrease in EGF-induced AKT phosphorylation by Western blot method", "format": "cell-based", "in_short": "as §2"}, "[27]": {"system": "HCC827", "assay": "Induction of apoptosis in human HCC827 cells assessed as necrotic cells at 1000 nM after 48 hrs by Annexin V-FITC/PI staining based flow cytometry (reference value: 1.41%)", "format": "functional"}},
  "note": "The source made the active and inactive calls. The calls are words filed in the database; no cut-off is given here.",
  "data": [
    {"smiles": "COc1cccc(Nc2cc(Nc3cc(OC)ccc3OC)ncn2)c1", "values": [
      {"measurement": "Activity", "setting": "[1]", "result": 3.61, "unit": "%"},
      {"measurement": "MRT last", "setting": "[2]", "result": 6.66, "unit": "h"},
      {"measurement": "Activity", "setting": "[3]", "result": 13, "unit": "%"},
      {"measurement": "Activity", "setting": "[4]", "result": 11.5, "unit": "%"},
      {"measurement": "Activity", "setting": "[5]", "result": "Active"},
      {"measurement": "inhibition", "setting": "[6]", "result": "Active"},
      {"measurement": "Activity", "setting": "[7]", "result": 25, "unit": "%"},
      {"measurement": "viability at 1 µM", "setting": "[8]", "result": 53.4, "unit": "%"},
      {"measurement": "Activity", "setting": "[9]", "result": 4.27, "unit": "%"},
      {"measurement": "inhibition", "setting": "[10]", "result": "Dose-dependent effect"},
      {"measurement": "inhibition", "setting": "[11]", "result": "Dose-dependent effect"},
      {"measurement": "Cmax", "setting": "[12]", "result": 1060, "unit": "ng/mL"},
      {"measurement": "Activity", "setting": "[13]", "result": 10.8, "unit": "%"},
      {"measurement": "inhibition", "setting": "[14]", "result": "Active"},
      {"measurement": "inhibition", "setting": "[15]", "result": "Dose-dependent effect"},
      {"measurement": "viability at 1 µM", "setting": "[16]", "result": 65.3, "unit": "%"},
      {"measurement": "viability at 0.5 µM", "setting": "[17]", "result": 78.2, "unit": "%"},
      {"measurement": "viability at 0.5 µM", "setting": "[18]", "result": 61.8, "unit": "%"},
      {"measurement": "Activity", "setting": "[19]", "result": "Active"},
      {"measurement": "Vd", "setting": "[20]", "result": 0.03, "unit": "L/kg"},
      {"measurement": "Activity", "setting": "[21]", "result": 8.57, "unit": "%"},
      {"measurement": "Activity", "setting": "[22]", "result": 13.5, "unit": "%"},
      {"measurement": "inhibition", "setting": "[23]", "result": "Dose-dependent effect"},
      {"measurement": "inhibition", "setting": "[24]", "result": "Active"},
      {"measurement": "AUC(0-inf)", "setting": "[25]", "result": 5820, "unit": "ng·h/mL"},
      {"measurement": "inhibition", "setting": "[26]", "result": "Dose-dependent effect"},
      {"measurement": "Activity", "setting": "[27]", "result": 12.6, "unit": "%"}
    ]}
  ]
}
